# Reference: ChEMBL document CHEMBL4613249, “Serendipitous Discovery of Leucine and Methionine Depletion Agents during the Search for Polyamine Transport Inhibitors” (J Med Chem, 2020)
# Active and inactive are the calls of the source.
# Key:
# CHO-K1 [1] = assay: Inhibition of polyamine transporter in DFMO-treated CHOK1 cells assessed as prevention of spermidine entry into cells by measuring rescue of DFMO-induced reduction in cell growth at 1 to 6 uM measured after 48 hrs in presence of amine oxidase suppressor aminoguanidine by MTS assay; assay type: cell-based; details: Cricetulus griseus
# In short: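 CHO K1 cells (1000 cells/well) were pre-incubated 24 h with 1 mM aminoguanidine. They were then given fixed DFMO (4.2 mM) and spermidine (1 μM) plus increasing compound doses for 48 h at 37°C. EC50 is the concentration bringing MTS relative growth halfway between the DFMO+Spd and DFMO-only controls. Runs were done twice in triplicate, with SD.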
# CHO-K1 [2] = assay: Potentiation of 0.5 uM N-(anthracenylmethyl) homospermidine-induced toxicity in CHOK1 cells assessed as increase in Ant-44-induced reduction in cell growth measured after 48 hrs in presence of amine oxidase suppressor aminoguanidine by MTS assay; assay type: functional, cell-based; details: Cricetulus griseus
# In short: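 CHO K1 cells were pretreated 24 h with 1 mM aminoguanidine, then given fixed Ant-44 (0.5 μM) plus increasing compound (up to 5 μM) for 48 h at 37°C. MTS growth was read, with EC50 defined as the dose halving growth relative to Ant-44 alone. Runs were done twice in triplicate, with SD.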
# CHO-K1 [3] = assay: Potentiation of 0.5 uM N-(anthracenylmethyl) homospermidine-induced toxicity in CHOK1 cells assessed as increase in Ant-44-induced reduction in cell growth at 5 uM measured after 48 hrs in presence of amine oxidase suppressor aminoguanidine by microscopy analysis; assay type: functional, cell-based; details: Cricetulus griseus
# In short: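 CHO K1 cells treated 48 h at 37°C with Ant-44 (0.5 μM) plus 5 μM compound, after 1 mM aminoguanidine pretreatment, were examined by microscope for cell number and shape versus untreated control cells.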
# L3.6pl [4] = assay: Cytotoxicity against human L3.6PL cells assessed as reduction in cell viability at 1 uM measured after 72 hrs by MTS assay; assay type: cell-based
# In short: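 L3.6pl cells given compound at increasing concentrations, alone or with Ant-44 fixed at 2 μM, for 72 h at 37°C. % cell growth by MTS against an untreated control run in parallel, in triplicate.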
# L3.6pl [5] = assay: Effect on polyamine level in human L3.6PL cells assessed as spermidine level per mg protein in supernatant at 2 uM measured after 72 hrs in presence of amine oxidase suppressor aminoguanidine by LCMS analysis (reference value: 339 pmol/mg); assay type: functional
# L3.6pl [6] = assay: Effect on polyamine level in human L3.6PL cells assessed as spermine level per mg protein in supernatant at 5 uM measured after 72 hrs in presence of amine oxidase suppressor aminoguanidine by LCMS analysis (reference value: 6152 +/- 5596 pmol/mg); assay type: functional
# L3.6pl [7] = assay: Effect on polyamine level in human L3.6PL cells assessed as decrease in intracellular spermine level at 7 uM measured after 72 hrs in presence of amine oxidase suppressor aminoguanidine by LCMS analysis relative to control; assay type: functional; parameters: scale not given: the % may be the effect or the level left
# In short: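 L3.6pl cells, 50,000 cells/mL in 10 mL per Petri dish with 1 mM aminoguanidine, plated overnight. Dosed with compound at 2, 5 or 7 μM from PBS stocks, then 72 h at 37°C. Intracellular polyamines measured by N-dansylation and HPLC, in duplicate, as nmol/mg protein against a parallel untreated control.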
# [8] = biological target: Large neutral amino acids transporter small subunit 1 (Homo sapiens) (UniProt Q01650); assay: Inhibition of LAT1-mediated [3H]-leucine uptake in human L3.6PL cells at 2 to 7 uM preincubated for 24 hrs at 37 degree C followed by HBBS addition and compound washout and measured after 15 mins by scintillation counter method; assay type: cell-based
# In short: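 L3.6pl cells were preincubated with compound for 24 h at 37°C, then washed and placed in HBSS. ³H-leucine uptake was measured over 15 min at 37°C. Unbound label was removed with three cold buffer washes, and counts were normalized to μg protein.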
# L3.6pl [9] = assay: Effect on polyamine level in human L3.6PL cells assessed as decrease in intracellular spermidine level at 1 uM measured after 72 hrs in presence of amine oxidase suppressor aminoguanidine and Ant-44 by LCMS analysis; assay type: functional, cell-based
# In short: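 L3.6pl cells dosed with Ant-44 fixed at 2 μM plus increasing compound for 72 h at 37°C. Intracellular polyamines and Ant-44 given as nmol/mg protein, in duplicate, with a parallel untreated control.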
# L3.6pl [10] = assay: Effect on polyamine level in human L3.6PL cells assessed as glutamic acid level per mg protein in supernatant at 5 uM measured after 72 hrs in presence of amine oxidase suppressor aminoguanidine by LCMS analysis (reference value: 23412 +/- 3983 pmol/mg)
# Large neutral amino acids transporter small subunit 1 (Homo sapiens), sequence (Q01650 whole entry): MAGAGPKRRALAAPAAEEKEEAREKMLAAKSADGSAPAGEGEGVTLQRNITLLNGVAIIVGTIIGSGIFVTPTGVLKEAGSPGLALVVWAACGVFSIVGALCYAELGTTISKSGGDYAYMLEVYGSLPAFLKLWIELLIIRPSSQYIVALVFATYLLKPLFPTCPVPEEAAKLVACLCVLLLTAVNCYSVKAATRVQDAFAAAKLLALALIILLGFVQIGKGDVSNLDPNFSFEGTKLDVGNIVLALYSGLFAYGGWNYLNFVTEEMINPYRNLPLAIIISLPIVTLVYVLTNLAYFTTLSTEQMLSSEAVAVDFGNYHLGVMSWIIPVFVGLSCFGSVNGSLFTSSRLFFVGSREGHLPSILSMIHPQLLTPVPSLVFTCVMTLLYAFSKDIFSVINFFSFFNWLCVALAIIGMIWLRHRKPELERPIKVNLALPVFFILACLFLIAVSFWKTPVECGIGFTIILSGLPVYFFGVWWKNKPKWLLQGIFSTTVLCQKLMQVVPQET
smiles,measurement,setting,value
CC(C)CCN1CCN([C@@H](CNCc2ccccc2)CC2CCCCC2)C[C@@H]1CC(C)C,inhibition,CHO-K1 [1],inactive
same,Activity,CHO-K1 [2],Dose-dependent effect
same,EC50,"CHO-K1 [2]; CHO-K1, 48 h",60 nM
same,Activity,CHO-K1 [3],Active
same,Activity,L3.6pl [4],Non-Toxic
same,Activity,L3.6pl [5],131 pmol/mg
same,Activity,L3.6pl [6],2690 pmol/mg
same,Activity,L3.6pl [7],30%
same,inhibition,[8],inactive
same,Activity,L3.6pl [9],Active
same,Activity,L3.6pl [10],34033 pmol/mg
